Assay results from ChEMBL document CHEMBL1122498, “Improved delivery through biological membranes. 11. A redox chemical drug-delivery system and its use for brain-specific delivery of phenylethylamine” (1983).

Experiments:
Assay type in all cases: functional
Homo sapiens [1] = species on record: Homo sapiens; experiment: In vitro facile oxidative conversion to the corresponding quaternary derivative 5a in fresh human plasma
How it was run: (§1)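 Dihydro derivative in methanol (0.2 mL of 6.25 × 10⁻⁴ M) diluted to 10 mL with 20% fresh human plasma in phosphate buffer pH 7.4. Held at 37 °C with UV scans 400–250 nm every 10 min for 2 h against a plasma/methanol reference. Oxidation to the pyridinium salt followed by loss at ~350 nm and gain at 262 nm. First-order k and t1/2 derived.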

Rattus norvegicus [2] = species on record: Rattus norvegicus; experiment: In vitro facile oxidative conversion to the corresponding quaternary derivative 5a in rat liver homogenate
How it was run: (§2)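 Sprague-Dawley rat liver (5.0 g) homogenized in 50 mL phosphate buffer pH 7.4, centrifuged, heated 50 °C for 5 min, recentrifuged, and diluted to 250 mL (2%). Dihydro derivative (0.2 mL of 6.25 × 10⁻⁴ M in methanol) diluted to 10 mL with homogenate. UV scans at 37 °C from 400 to 250 nm every 5 min for 1 h against a homogenate/methanol reference. First-order k and t1/2 derived.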

Homo sapiens [3] = species on record: Homo sapiens; experiment: In vitro facile oxidative conversion to the corresponding quaternary derivative 5a in heparinized human whole blood
Rattus norvegicus [4] = species on record: Rattus norvegicus; experiment: In vitro facile oxidative conversion to the corresponding quaternary derivative 5a in rat brain homogenate
How it was run: (§3)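 Rat brain (2.0 g) homogenized in 10 mL phosphate buffer pH 7.4, centrifuged, heated 50 °C for 5 min, recentrifuged, and diluted to 100 mL (2%). To 10 mL was added 0.2 mL of 6.25 × 10⁻⁴ M methanolic dihydro derivative. First-order k and t1/2 derived.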

Homo sapiens [5] = species on record: Homo sapiens; experiment: Half life during the site specific conversion to the quaternary derivative 5a in fresh human plasma was determined; how it was run: as §1
Rattus norvegicus [6] = species on record: Rattus norvegicus; experiment: Half life during the site specific conversion to the quaternary derivative 5a in rat brain homogenate was determined; how it was run: as §3
Rattus norvegicus [7] = species on record: Rattus norvegicus; experiment: Half life during the site specific conversion to the quaternary derivative 5a in rat liver homogenate was determined; how it was run: as §2
Homo sapiens [8] = species on record: Homo sapiens; experiment: Half life during the site specific conversion to the quaternary derivative 5a in heparinized human whole blood was determined

Structure (SMILES)	Activity (Homo sapiens [1])	Activity (Rattus norvegicus [2])	Activity (Homo sapiens [3])	Activity (Rattus norvegicus [4])	T1/2 (Homo sapiens [5]) [min]	T1/2 (Rattus norvegicus [6]) [min]	T1/2 (Rattus norvegicus [7]) [min]	T1/2 (Homo sapiens [8]) [min]
O=C(NCCc1ccccc1)C1=CN(Cc2ccccc2)C=CC1	0.74 10e-4 K s-1	7.5 10e-4 K s-1	4.74 10e-4 K s-1	2.1 10e-4 K s-1	156	55	15.3	24.4
CN1C=CCC(C(=O)NCCc2ccccc2)=C1	1.8 10e-4 K s-1	8.13 10e-4 K s-1	8.4 10e-4 K s-1	4.12 10e-4 K s-1	64.2	28.2	14.4	13.7
CN1C=C(C(=O)NCCc2ccccc2)CC(C(=O)NCCc2ccccc2)=C1	–	–	0.494 10e-4 K s-1	0.084 10e-4 K s-1	–	1370	–	234
CCOC(=O)C1=CN(C)C=C(C(=O)NCCc2ccccc2)C1	–	–	1.13 10e-4 K s-1	0.174 10e-4 K s-1	–	666	–	70.2
